Measured values as given in ChEMBL document CHEMBL4219164, “Design, synthesis and biological evaluation of novel 3-substituted pyrazolopyrimidine derivatives as potent Bruton's tyrosine kinase (BTK) inhibitors” (Bioorg Med Chem, 2018).

Legend:
[1] = target: Tyrosine-protein kinase BTK (Homo sapiens, UniProt Q06187); assay: Inhibition of full length human N-terminal GST-tagged BTK (2 to 659 residues) expressed in baculovirus expression system using biotinylated substrate after 50 mins by HTRF assay
Sequence of Tyrosine-protein kinase BTK (Q06187 whole entry, the tested form may be a part): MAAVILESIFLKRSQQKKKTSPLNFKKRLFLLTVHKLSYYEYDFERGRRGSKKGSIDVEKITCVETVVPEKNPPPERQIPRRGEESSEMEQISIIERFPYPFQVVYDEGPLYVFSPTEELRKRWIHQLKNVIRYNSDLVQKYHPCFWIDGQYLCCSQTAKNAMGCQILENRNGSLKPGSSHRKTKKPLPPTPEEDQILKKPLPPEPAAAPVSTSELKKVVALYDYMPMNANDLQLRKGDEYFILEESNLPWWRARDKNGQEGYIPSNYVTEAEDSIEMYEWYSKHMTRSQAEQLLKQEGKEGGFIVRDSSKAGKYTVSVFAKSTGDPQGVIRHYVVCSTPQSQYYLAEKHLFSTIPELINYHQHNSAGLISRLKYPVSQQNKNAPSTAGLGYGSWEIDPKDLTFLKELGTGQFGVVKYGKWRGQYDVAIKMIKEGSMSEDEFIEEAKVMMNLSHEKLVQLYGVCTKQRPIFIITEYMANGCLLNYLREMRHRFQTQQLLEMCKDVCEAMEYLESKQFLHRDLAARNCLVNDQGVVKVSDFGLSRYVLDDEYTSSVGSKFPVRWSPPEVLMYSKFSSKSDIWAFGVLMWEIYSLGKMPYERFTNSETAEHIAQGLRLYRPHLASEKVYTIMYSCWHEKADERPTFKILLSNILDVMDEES

Raji = assay: Antiproliferative activity against human Raji cells after 48 hrs by CCK8-based assay; type: functional, cell-based
In short: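 CCK-8 viability readout. Cells were seeded at 2000–3000 per well and held 24 h at 37 °C in 5% CO2, then exposed to compound at five concentrations within 1.25–40 μM, each in triplicate. CCK-8 was added for a further 1–4 h and absorbance read at 450 nm, with cell number set to give 0.5–1.2. IC50 was taken as the mean of at least three experiments.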

Ramos = assay: Antiproliferative activity against human Ramos cells after 48 hrs by CCK8-based assay; type: functional, cell-based

| IC50 [1] [nM] | IC50 (Raji) [nM] | IC50 (Ramos) [nM] | Structure (SMILES) |
| --- | --- | --- | --- |
| 89.6 |  |  | C=CC(=O)N1CCC[C@@H](n2nc(C#CCOc3ccc(OC)cc3)c3c(N)ncnc32)C1 |
| 22.2 |  |  | C=CC(=O)N1CCC[C@@H](n2nc(CCCOc3ccccc3)c3c(N)ncnc32)C1 |
| 18.1 | 2280 | > 40000 | C=CC(=O)N1CCC[C@@H](n2nc(C#CCOc3cccc(Cl)c3)c3c(N)ncnc32)C1 |
| 11.3 |  |  | C=CC(=O)N1CCC[C@@H](n2nc(/C=C/COc3ccccc3)c3c(N)ncnc32)C1 |
| 49.2 |  |  | C=CC(=O)N1CCC[C@@H](n2nc(C#CCOc3ccccc3C)c3c(N)ncnc32)C1 |
| 11 | 2720 | 37200 | C=CC(=O)N1CCC[C@@H](n2nc(C#CCSc3ccccc3)c3c(N)ncnc32)C1 |
| 7.95 | 1800 | 8910 | C=CC(=O)N1CCC[C@@H](n2nc(C#CCOc3ccccc3)c3c(N)ncnc32)C1 |
| 102 |  |  | C=CC(=O)N1CCC[C@@H](n2nc(C#CCc3ccccc3)c3c(N)ncnc32)C1 |
| 209 |  |  | C=CC(=O)N1CCC[C@@H](n2nc(C#CCOc3cccc(C(F)(F)F)c3)c3c(N)ncnc32)C1 |
| 26.9 |  |  | C=CC(=O)N1CCC[C@@H](n2nc(C#CCOc3ccc(C)cc3)c3c(N)ncnc32)C1 |
| 18.1 | > 40000 | 18200 | C=CC(=O)N1CCC[C@@H](n2nc(C#CCNc3ccccc3)c3c(N)ncnc32)C1 |
| 9.84 | 1690 | > 40000 | C=CC(=O)N1CCC[C@@H](n2nc(C#CCOc3cccc(OC)c3)c3c(N)ncnc32)C1 |
| 20.8 |  |  | C=CC(=O)N1CCC[C@@H](n2nc(C#CCOc3cccc(C)c3)c3c(N)ncnc32)C1 |
| 45.4 |  |  | C=CC(=O)N1CCC[C@@H](n2nc(C#CCOc3cccc(C(C)C)c3)c3c(N)ncnc32)C1 |
| 15.9 | 1620 | > 40000 | C=CC(=O)N1CCC[C@@H](n2nc(C#CCCc3ccccc3)c3c(N)ncnc32)C1 |
| 39.8 |  |  | C=CC(=O)N1CCC[C@@H](n2nc(C#CCCOc3ccccc3)c3c(N)ncnc32)C1 |
| 38.2 |  |  | C=CC(=O)N1CCC[C@@H](n2nc(C#CCOc3ccccc3OC)c3c(N)ncnc32)C1 |
| 23.2 | > 40000 | 14600 | C=CC(=O)N1CCC[C@@H](n2nc(/C=C\COc3ccccc3)c3c(N)ncnc32)C1 |

| Structure (SMILES) | IC50 [1] [nM] | IC50 (Raji) [nM] | IC50 (Ramos) [nM] |
| --- | --- | --- | --- |
| C=CC(=O)N1CCC[C@@H](n2nc(-c3ccc(Oc4ccccc4)cc3)c3c(N)ncnc32)C1 [IBRUTINIB] |  | 1490 |  |
